Results taken from the EternaBench riboswitch data.

Experiments:
MS2 coat protein [1] = assay: apparent Kd, MS2 coat protein; higher = weaker binding; RNA-MaP array; tryptophan 2.4 mM where present
Outline: (§1)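 Two titrations, one without ligand and one with constant ligand, were run with SNAP-549-labelled MS2 coat protein from 0.7 or 1.5 nM, doubling to 3 µM. The targets were designs transcribed by stalled E. coli RNA polymerase on Illumina sequencing-chip clusters, in 100 mM Tris-HCl pH 7.5, 80 mM KCl, 4 mM MgCl2, BSA, DTT, yeast tRNA and Tween-20. The apparent Kd is the median of filtered per-cluster binding-curve fits, with green signal normalised to red-channel RNA signal and control-cluster median Fmax.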

MS2 coat protein [2] = assay: apparent Kd, MS2 coat protein; higher = weaker binding; RNA-MaP array; theophylline 2 mM where present
Outline: as §1

[3] = designed as: ON switch for tryptophan, no ligand
[4] = ligand present: tryptophan, designed as: ON switch for tryptophan
[5] = designed as: OFF switch for tryptophan, no ligand
[6] = ligand present: tryptophan, designed as: OFF switch for tryptophan
[7] = designed as: ON switch for theophylline, no ligand
[8] = ligand present: theophylline, designed as: ON switch for theophylline

Sequence	apparent Kd (MS2 coat protein [1]; [3]) [nM]	apparent Kd (MS2 coat protein [1]; [4]) [nM]	apparent Kd (MS2 coat protein [1]; [5]) [nM]	apparent Kd (MS2 coat protein [1]; [6]) [nM]	further results
AACAUGAGGAUCACCCAUGUUCUCGUGUACCGAGGACCGGUACGGCCGCCACUCGGUUCUCGCGAGGAUGGUCAAAGACUAUCCA	19.1	16	–	–	–
AAUAAUAGGUGAUCCUGACGAGUGGCAUAACGAGGACCGGUACGGCCGCCACUCGAACAUGAGGAUCACCCAUGUAGCCACUCGA	312	393	–	–	–
AAUACCGGAUCGGCCGCCACUGGUUGGCCCUGUGUACAUGAGGAUCACCCAUGUCCAUCCCAAGCCAGGACCGGGAUCUUUGUGU	16.7	10.1	–	–	–
AAUCGUAAGGCGGCCGCCACUACACAUGAGGAUCACCCAUGUCUCGCAGGCUUGCGUUGGGAUAGUAGGACCGGGCCAGUAAUAA	–	–	25.1	21.8	–
AAUGUAUGGCACAUGAGGAUCACCCAUGUGCGAGGACCGGUACGGCCGCCACUCGGUCGUGGGUUCUUAUUACUAUACAUUAAUG	–	–	10.7	12.3	–
ACAUGAGGAUCACCCAUGUUAAACAGGGUGCGAGGACCGGUACGGCCGCCACUCGGACAUUAUUACGAGUGAAUGGUAACGAUGU	–	–	19.9	20	–
ACAUGUUGGUGGUAUCUACGAAGGCGGAAACGAGGACCGGUACGGCCGCCACUCGGCGACAUGAGGAUCACCCAUGUGGUUAAAA	–	–	52.6	27.5	–
ACAUUGCGCUCGGCCGCCACUGCCUUAUGAUUAUAAGGAUUAAUGAACAUGAGGAUCACCCAUGUCAGGACCGGGAGCGAACCAU	13.7	13.4	–	–	–
ACCUGCGUUUGUUUCUUUCUGACGCAGGUUCGAGGACCGGUACGGCCGCCACUCGGACAUGAGGAUCACCCAUGUUUGAAAUGGG	–	–	253	227	–
AGAGCAUUGACGGCCGCCACUCGUGUCACAUGAGGAUCACCCAUGUGAUGGGUGAUAGCCCGGUUGAGGACCGGGUCAAUGCUCA	13.7	19.2	–	–	–
AGAUUCGACACGGCCGCCACUCGUGGUGGAUUACCUAGUGUCGAACAUGAGGAUCACCCAUGUACGAGGACCGGGUGUUGAGUCU	–	–	75	200	–
AGAUUCGACACGGCCGCCACUUGUGGUGGAUUAUCCUAUGUCGAACAUGAGGAUCACCCAUGUACAAGGACCGGGUGUUGAGUCU	–	–	401	119	–
AGCCACUCGAGUGAUCCUCACGAGUGGCAACGAGGACCGGUACGGCCGCCACUCGAAUAACAUGAGGAUCACCCAUGUUUAUAAU	93.2	96.2	–	–	–
AGCCGGAUUACGGCCGCCACUGUAGACGUGACGAAAGUCGCGUCAACAUGAGGAUCACCCAUGUACAGGACCGGGUGGUCAGGCG	173	41.2	–	–	–
AGUCACUCGAGGUGAUCUGACGAGUGGCAACGAGGACCGGUACGGCCGCCACUCGAAUAAACAUGAGGAUCACCCAUGUACAAAU	213	196	–	–	–
AUAAAUAAGGCGGCCGCCACUAAUAUAUUAAUAUUUUAUAUCCGACAUGAGGAUCACCCAUGUGGUAGGACCGGGCCAAUAAUUA	26.2	25.8	–	–	–
AUCUUUGGCGAUCUGGGAAAACCAGAUCGACGAGGACCGGUACGGCCGCCACUCGUGUAUAAUAUACAUGAGGAUCACCCAUGUA	47.5	30.5	–	–	–
AUGGUCGACGAUCUGCGAAAAGCAGAUCGACGAGGACCGGUACGGCCGCCACUCGUGUUUAUUUAACAUGAGGAUCACCCAUGUA	80.2	22.3	–	–	–
CACGCACGAUCGGCCGCCACUCAUGUAGCUUACAUGAGGAUCACCCAUGUAUUUUCUUUCUUUUAGAGGACCGGGAUCGUGCGUG	24.9	16.5	–	–	–
CAUAUAUAAGCGGCCGCCACUUACUCAUGAGGUAACAACAUGAGGAUCACCCAUGUUUGAGGAUCAAGGACCGGGCUUAUAUAUG	28.3	18.3	–	–	–
CCUAUGCAGUCGGCCGCCACUGAGUCCUCAAUAAUAAAUUAAUAAACAUGAGGAUCACCCAUGUACAGGACCGGGACUGUAUAGG	–	–	314	373	–
CGAAUAUAGACGGCCGCCACUCUACAAACAUGAGGAUCACCCAUGUUCACAUAGUGGAAACACAUGAGGACCGGGUCAUAGGCAU	18.5	14	–	–	–
CGAUAUAUAGCGGCCGCCACUUACUCAUGAGGUAACAACAUGAGGAUCACCCAUGUUUGAGGAUCAAGGACCGGGCUAUGUAUCG	27.4	18	–	–	–
CGCCACAUGAGGAUCACCCAUGUCUUGGCGCGAGGACCGGUACGGCCGCCACUCGCGUUUCAGUGAGCGCAUGCGUCCUUGGUAU	–	–	18.3	26.1	–
CUAAUUAAAUCGGCCGCCACUUACUCAUGAGGUAACAACAUGAGGAUCACCCAUGUUUGAGGAUCAAGGACCGGGAUUUAAUUAG	28.9	18.2	–	–	–
CUACAUUUGUAGAAACCGGUCAACAAUAAUCGAGGACCGGUACGGCCGCCACUCGAUGUGAAAUACACAUGAGGAUCACCCAUGU	15.9	16.9	–	–	–

Sequence	apparent Kd (MS2 coat protein [1]; [3]) [nM]	apparent Kd (MS2 coat protein [1]; [4]) [nM]	apparent Kd (MS2 coat protein [1]; [5]) [nM]	apparent Kd (MS2 coat protein [1]; [6]) [nM]	further results
CUACAUUUGUAGAAACCGGUCACCGUUACUCGAGGACCGGUACGGCCGCCACUCGUGUCACGUGAUACAUGAGGAUCACCCAUGU	37.4	31.3	–	–	–
CUAUAAGUACCGGUCCUCAGAUCCUCAUGACGAGGACCGGUACGGCCGCCACUCGAAACAUGAGGAUCACCCAUGUAAUAAUACC	–	–	35.5	19.9	–
CUAUAUAUAGCGGCCGCCACUUACUCAUGAGGUAACAACAUGAGGAUCACCCAUGUUUGAGGAUCAAGGACCGGGCUAUAUAUAG	28.2	16.7	–	–	–
CUAUAUUUAUCGGCCGCCACUUACUCAUGAGGUAACAACAUGAGGAUCACCCAUGUUUGAGGAUCAAGGACCGGGAUAAAUAUAG	27.8	16.3	–	–	–
CUAUGUAUAUAUGCGAAAGCUACGUGUUGACGAGGACCGGUACGGCCGCCACUCGACAUGAGGAUCACCCAUGUAAUAUAUAUAG	200	62.7	–	–	–
CUGCCUGCCUCACAUGAGGAUCACCCAUGUCGAGGACCGGUACGGCCGCCACUCGUCGUCGGUAAUACAGGCAUUGAAUAAUAUA	–	–	10.3	37.5	–
GAGUAGUAGACGGCCGCCACUAAACAUGAGGAUCACCCAUGUAGUGAUCCGUUACCUAGCGUAGAUAGGACCGGGUCAGAUAGUA	–	–	26	29.2	–
GAUAUGGAAACAUGUCAGAUCCUUACCGGUCGAGGACCGGUACGGCCGCCACUCGGAAAUAUUGUACAUGAGGAUCACCCAUGUA	–	–	13.7	14.5	–
GCAUCCUAGUCGGCCGCCACUGCAACAUGAGGAUCACCCAUGUCUGUAUGUGAUCCAUGCAGUAGCAGGACCGGGACUAGGAUGC	501	130	–	–	–
GCAUCCUAGUCGGCCGCCACUGCACGAUCAGUGGCAGAUCGUCAACAUGAGGAUCACCCAUGUAGCAGGACCGGGACUAGGAUGC	17.6	24.6	–	–	–
GCAUCCUAGUCGGCCGCCACUGCAUGUAGGCAGUGCUGCUACAAACAUGAGGAUCACCCAUGUAGCAGGACCGGGACUAGGAUGC	15	13.1	–	–	–
GGAGCUACGUCGGCCGCCACUAGCGGAUAUUACGUGUACAUGAGGAUCACCCAUGUAAUACGGUUUAGGACCGGGACGUAGCUCC	–	–	17.3	16.5	–
GGAUAGGACACGGCCGCCACUGCCUAGGAUACUAGCAACAUUUGGGUACAUGAGGAUCACCCAUGUAGGACCGGGUGUCCUAUCG	–	–	49.2	53.9	–
GGAUCAGGAUCGGCCGCCACUGAUAGUGAUCCAACGACAUGAGGAUCACCCAUGUACAUUUUAAUCAGGACCGGGAUCAAGUUCC	–	–	129	209	–
GGUAUAUAGGCGGCCGCCACUGAUUUUCAUAUAUAUAUAACAUGAGGAUCACCCAUGUAGAUAUACAGGACCGGGCCUAUAUAUU	14.9	12.8	–	–	–
UCGUGUGUUUCGGAUACCAGUGAAAUCGAUACAUGAGGAUCACCCAUGUGAGAGGAUGUACACCCUUGGCAGCUGUCUGUAUCUG	–	–	–	–	apparent Kd (MS2 coat protein [2]; [7]): 13.1 nM; apparent Kd (MS2 coat protein [2]; [8]): 13.7 nM
UCUUUCUAUGUAGAUACCAGCAUGUUAUAUUUCUAAUGACAUGAGGAUCACCCAUGUAAAUGCCCUUGGCAGCUACAUUUUCUUU	–	–	–	–	apparent Kd (MS2 coat protein [2]; [7]): 23.1 nM; apparent Kd (MS2 coat protein [2]; [8]): 16 nM
UGAUCCUGCAGGGAUACCAGCGCCGCUUGAUAACUGUGCACAUGAGGAUCACCCAUGUAGCGCCCUUGGCAGCCCAGCUAGAGGG	–	–	–	–	apparent Kd (MS2 coat protein [2]; [7]): 25.4 nM; apparent Kd (MS2 coat protein [2]; [8]): 23 nM
UGCACCAUAAUCAUGUUGGUGCUAGGUGAUACCAGCAUCGAAAGAUGCCCUUGGCAGCACCAACAUGAGGAUCACCCAUGUAAUA	–	–	–	–	apparent Kd (MS2 coat protein [2]; [7]): 130 nM; apparent Kd (MS2 coat protein [2]; [8]): 99.8 nM
UGUAACAUGAGGAUCACCCAUGUGAGUGAUACCAGAUAAGUAGUAGUCCCUUGGCAGCAUAUUGGGCGAGUGUAUAGUCUAUGCG	–	–	–	–	apparent Kd (MS2 coat protein [2]; [7]): 146 nM; apparent Kd (MS2 coat protein [2]; [8]): 193 nM
UGUACAUGAGGAUCACCCAUGUUACAUGAUACCAGACAUGAGAGUGUCCCUUGGCAGCAUGGAGCUGAUACGGCGGGAAGCCGGA	–	–	–	–	apparent Kd (MS2 coat protein [2]; [7]): 26.8 nM; apparent Kd (MS2 coat protein [2]; [8]): 32.6 nM
UGUUUGGUGCGCGAGUGUUGGAUAAUUGAUACCAGUGUAGAUGUGCGCCCUUGGCAGCGAAUCCUAACAUGAGGAUCACCCAUGU	–	–	–	–	apparent Kd (MS2 coat protein [2]; [7]): 43.8 nM; apparent Kd (MS2 coat protein [2]; [8]): 57.1 nM
UUAAUGGAGCUUUAAUUUACGAUUUCUGAUACCAGUGUUUCAUUUCACCCUUGGCAGCAGUGACAUGAGGAUCACCCAUGUAAUA	–	–	–	–	apparent Kd (MS2 coat protein [2]; [7]): 25.4 nM; apparent Kd (MS2 coat protein [2]; [8]): 23.5 nM
UUACAUGAGGAUCACCCAUGUCAUAAUGAUACCAGAUAGUUAAUGAUCCCUUGGCAGCAUAAUACCUAGACAUUUAAGUCAUAGG	–	–	–	–	apparent Kd (MS2 coat protein [2]; [7]): 83.1 nM; apparent Kd (MS2 coat protein [2]; [8]): 41 nM
UUUGAGAUAACAGAUACCAGCGUGUUAUAAAACAUGAGGAUCACCCAUGUAGUGAUCAAGCGCCCUUGGCAGCUGGUAUUUUAGG	–	–	–	–	apparent Kd (MS2 coat protein [2]; [7]): 95.2 nM; apparent Kd (MS2 coat protein [2]; [8]): 210 nM
UUUGCACAUGAGGAUCACCCAUGUACAGAUACCAGCCUCAUCUACGGCCCUUGGCAGCUGAGACAAUGGUGACGUGAUGGGCUUU	–	–	–	–	apparent Kd (MS2 coat protein [2]; designed as: OFF switch for theophylline, no ligand): 11.3 nM; apparent Kd (MS2 coat protein [2]; ligand present: theophylline, designed as: OFF switch for theophylline): 16.2 nM
